Reference: ChEMBL document CHEMBL3526049 (Drug Metab Dispos, 2012)

Tests used:
[1] = Cmax in wild-type Wistar rat at 20 mg/kg, po by LC-MS/MS analysis; format: ADME, organism-based; set-up: dose 20 mg/kg, route oral; settings: in vivo
Procedure, shortened: (§1)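 Male Wistar wild-type or Mrp2-deficient TR⁻ rats with femoral artery and vein cannulas. Sulfasalazine was given as a 5 mg/kg i.v. bolus and as a 20 mg/kg oral dose. Arterial plasma was sampled to 24 h and analysed for parent and sulfapyridine by LC-MS/MS. Noncompartmental parameters; n = 3, mean ± S.D.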

Rattus norvegicus [2] = assay: AUC (infinity) in BCRP knockout Sprague-Dawley rat treated with sulfasalazine at 20 mg/kg, po by LC-MS/MS analysis; format: ADME, organism-based, Plasma; set-up: dose 20 mg/kg, route oral, time infinity; settings: in vivo
Procedure, shortened: (§2)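 Male Sprague-Dawley knockout or age/weight-matched wild-type rats with femoral artery and vein cannulas. Crossover design: day 0 i.v. bolus 5 mg/kg sulfasalazine in water at pH 9–10, then day 3 gavage 20 mg/kg in 0.5% carboxymethyl cellulose/PBS pH 7.4. Arterial plasma was sampled to 24 h. Sulfasalazine and sulfapyridine were measured by LC-MS/MS (1–5000 ng/ml). Parameters are noncompartmental; n = 4–8, mean ± S.D.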

[3] = AUC (infinity) in MRP2-deficient Wistar rat at 20 mg/kg, po by LC-MS/MS analysis; format: ADME, organism-based; set-up: time infinity, dose 20 mg/kg, route oral; settings: plasma; procedure, shortened: as §1
Rattus norvegicus [4] = assay: Cmax in MDR1A knockout Sprague-Dawley rat treated with sulfasalazine at 20 mg/kg, po by LC-MS/MS analysis; format: ADME, organism-based; set-up: dose 20 mg/kg, route oral; settings: in vivo; procedure, shortened: as §2
[5] = Tmax in wild-type Wistar rat at 20 mg/kg, po by LC-MS/MS analysis; format: ADME, organism-based; set-up: dose 20 mg/kg, route oral; settings: in vivo
Procedure, shortened: (§3)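 Male Wistar wild-type rats and Mrp2-deficient TR⁻ rats with femoral artery and vein cannulas. Sulfasalazine given as an iv bolus (5 mg/kg, water at pH 9–10) and by oral gavage, each followed by arterial plasma sampling over 24 h. Sulfasalazine and sulfapyridine measured by LC-MS/MS; noncompartmental parameters; mean ± S.D., n = 3.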

[6] = Tmax in wild-type Sprague-Dawley rat treated with sulfasalazine at 20 mg/kg, po by LC-MS/MS analysis; format: ADME, organism-based; set-up: dose 20 mg/kg, route oral; settings: in vivo
Procedure, shortened: (§4)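 Male Sprague-Dawley knockout rats or wild-type rats matched for age and weight, with femoral artery and vein cannulas. Crossover design: sulfasalazine 5 mg/kg iv bolus (water, pH 9–10) on day 0, then 20 mg/kg oral gavage (0.5% carboxymethyl cellulose in PBS, pH 7.4) on day 3. Arterial plasma collected 0–24 h. Sulfasalazine and sulfapyridine measured by LC-MS/MS; noncompartmental parameters; mean ± S.D., n = 4 to 8.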

[7] = Tmax in MRP2-deficient Wistar rat at 20 mg/kg, po by LC-MS/MS analysis; format: ADME, organism-based; set-up: dose 20 mg/kg, route oral; settings: in vivo; procedure, shortened: as §3
Rattus norvegicus [8] = assay: Drug metabolism in BCRP knockout Sprague-Dawley rat assessed as metabolite to parent ratio treated with sulfasalazine at 20 mg/kg, po; format: ADME, organism-based; set-up: dose 20 mg/kg, route oral; settings: in vivo; procedure, shortened: as §2
Rattus norvegicus [9] = assay: AUC (infinity) in MDR1A knockout Sprague-Dawley rat treated with sulfasalazine at 20 mg/kg, po by LC-MS/MS analysis; format: ADME, organism-based, Plasma; set-up: time infinity, dose 20 mg/kg, route oral; settings: in vivo; procedure, shortened: as §2
[10] = Half life in MRP2-deficient Wistar rat at 20 mg/kg, po by LC-MS/MS analysis; format: ADME, organism-based; set-up: dose 20 mg/kg, route oral; settings: in vivo; procedure, shortened: as §3
Rattus norvegicus [11] = assay: Cmax in wild-type Sprague-Dawley rat treated with sulfasalazine at 20 mg/kg, po by LC-MS/MS analysis; format: ADME, organism-based; set-up: dose 20 mg/kg, route oral; settings: in vivo; procedure, shortened: as §2
[12] = Tmax in BCRP knockout Sprague-Dawley rat treated with sulfasalazine at 20 mg/kg, po by LC-MS/MS analysis; format: ADME, organism-based; set-up: dose 20 mg/kg, route oral; settings: in vivo; procedure, shortened: as §4
Rattus norvegicus [13] = assay: Drug metabolism in MDR1A knockout Sprague-Dawley rat assessed as metabolite to parent ratio treated with sulfasalazine at 20 mg/kg, po; format: ADME, organism-based; set-up: dose 20 mg/kg, route oral; settings: in vivo; procedure, shortened: as §2
[14] = Half life in wild-type Sprague-Dawley rat treated with sulfasalazine at 20 mg/kg, po by LC-MS/MS analysis; format: ADME, organism-based; set-up: dose 20 mg/kg, route oral; settings: in vivo; procedure, shortened: as §4
[15] = Tmax in MDR1A knockout Sprague-Dawley rat treated with sulfasalazine at 20 mg/kg, po by LC-MS/MS analysis; format: ADME, organism-based; set-up: dose 20 mg/kg, route oral; settings: in vivo; procedure, shortened: as §4
Rattus norvegicus [16] = assay: Drug metabolism in wild-type Sprague-Dawley rat assessed as metabolite to parent ratio treated with sulfasalazine at 20 mg/kg, po; format: ADME, organism-based; set-up: dose 20 mg/kg, route oral; settings: in vivo; procedure, shortened: as §2
[17] = Half life in wild-type Wistar rat at 20 mg/kg, po by LC-MS/MS analysis; format: ADME, organism-based; set-up: dose 20 mg/kg, route oral; settings: in vivo; procedure, shortened: as §3
Rattus norvegicus [18] = assay: Drug metabolism in wild-type Wistar rat assessed as metabolite to parent ratio treated with sulfasalazine at 20 mg/kg, po; format: ADME, organism-based; set-up: dose 20 mg/kg, route oral; settings: in vivo; procedure, shortened: as §1
Rattus norvegicus [19] = assay: AUC (infinity) in MRP2 knockout Sprague-Dawley rat treated with sulfasalazine at 20 mg/kg, po by LC-MS/MS analysis; format: ADME, organism-based, Plasma; set-up: dose 20 mg/kg, route oral, time infinity; settings: in vivo; procedure, shortened: as §2
Rattus norvegicus [20] = assay: Cmax in MRP2 knockout Sprague-Dawley rat treated with sulfasalazine at 20 mg/kg, po by LC-MS/MS analysis; format: ADME, organism-based; set-up: dose 20 mg/kg, route oral; settings: in vivo; procedure, shortened: as §2
[21] = Tmax in MRP2 knockout Sprague-Dawley rat treated with sulfasalazine at 20 mg/kg, po by LC-MS/MS analysis; format: ADME, organism-based; set-up: dose 20 mg/kg, route oral; settings: in vivo; procedure, shortened: as §4
Rattus norvegicus [22] = assay: Drug metabolism in MRP2-deficient Wistar rat assessed as metabolite to parent ratio treated with sulfasalazine at 20 mg/kg, po; format: ADME, organism-based; set-up: dose 20 mg/kg, route oral; settings: in vivo; procedure, shortened: as §1
[23] = Half life in MRP2 knockout Sprague-Dawley rat treated with sulfasalazine at 20 mg/kg, po by LC-MS/MS analysis; format: ADME, organism-based; set-up: dose 20 mg/kg, route oral; settings: in vivo; procedure, shortened: as §4
[24] = Cmax in MRP2-deficient Wistar rat at 20 mg/kg, po by LC-MS/MS analysis; format: ADME, organism-based; set-up: dose 20 mg/kg, route oral; settings: in vivo; procedure, shortened: as §1
[25] = Half life in MDR1A knockout Sprague-Dawley rat treated with sulfasalazine at 20 mg/kg, po by LC-MS/MS analysis; format: ADME, organism-based; set-up: dose 20 mg/kg, route oral; settings: in vivo; procedure, shortened: as §4
Rattus norvegicus [26] = assay: Cmax in BCRP knockout Sprague-Dawley rat treated with sulfasalazine at 20 mg/kg, po by LC-MS/MS analysis; format: ADME, organism-based; set-up: dose 20 mg/kg, route oral; settings: in vivo; procedure, shortened: as §2
Rattus norvegicus [27] = assay: Drug metabolism in MRP2 knockout Sprague-Dawley rat assessed as metabolite to parent ratio treated with sulfasalazine at 20 mg/kg, po; format: ADME, organism-based; set-up: dose 20 mg/kg, route oral; settings: in vivo; procedure, shortened: as §2
[28] = AUC (infinity) in wild-type Wistar rat at 20 mg/kg, po by LC-MS/MS analysis; format: ADME, organism-based; set-up: dose 20 mg/kg, route oral, time infinity; settings: plasma; procedure, shortened: as §1
[29] = Half life in BCRP knockout Sprague-Dawley rat treated with sulfasalazine at 20 mg/kg, po by LC-MS/MS analysis; format: ADME, organism-based; set-up: dose 20 mg/kg, route oral; settings: in vivo; procedure, shortened: as §4
Rattus norvegicus [30] = assay: AUC (infinity) in wild-type Sprague-Dawley rat treated with sulfasalazine at 20 mg/kg, po by LC-MS/MS analysis; format: ADME, organism-based, Plasma; set-up: time infinity, dose 20 mg/kg, route oral; settings: in vivo; procedure, shortened: as §2

Cmax [1]: 4320 ng/mL
AUC (Rattus norvegicus [2]): 14576 ng.Eq.hr/ml
AUC(0-inf) [3]: 15400 ng·h/mL
Cmax (Rattus norvegicus [4]): 2525 ng.Eq/ml
Tmax [5]: 4 h
Tmax [6]: 5 h
Tmax [7]: 4 h
Ratio (Rattus norvegicus [8]): 4.6
AUC (Rattus norvegicus [9]): 14985 ng.Eq.hr/ml
half-life [10]: 102 min
Cmax (Rattus norvegicus [11]): 4764 ng.Eq/ml
Tmax [12]: 4 h
Ratio (Rattus norvegicus [13]): 24
half-life [14]: 138 min
Tmax [15]: 7 h
Ratio (Rattus norvegicus [16]): 50
half-life [17]: 138 min
Ratio (Rattus norvegicus [18]): 16
AUC (Rattus norvegicus [19]): 12675 ng.Eq.hr/ml
Cmax (Rattus norvegicus [20]): 2499 ng.Eq/ml
Tmax [21]: 4.4 h
Ratio (Rattus norvegicus [22]): 34
half-life [23]: 96 min
Cmax [24]: 3240 ng/mL
half-life [25]: 78 min
Cmax (Rattus norvegicus [26]): 2843 ng.Eq/ml
Ratio (Rattus norvegicus [27]): 22
AUC(0-inf) [28]: 29400 ng·h/mL
half-life [29]: 102 min
AUC (Rattus norvegicus [30]): 21992 ng.Eq.hr/ml
Structure (SMILES): Nc1ccc(S(=O)(=O)Nc2ccccn2)cc1 [SULFAPYRIDINE]
